# Reference: publication PMC2914325 (Nanomedicine (London, England), 2010)
# Tests used:
# [1] = Absorption and fluorescence spectroscopy, quantum yield, TCSPC lifetime, TRES; assay type: physicochemical; conditions: for λem: 720 nm excitation; for τ (fluorescence lifetime): TCSPC, 773 nm excitation, 820 nm detection; for Φ (quantum yield): relative to ICG in DMSO
# [2] = Aggregation / stability of probes in solvents; assay type: physicochemical
# [3] = tested on: intradermal 4T1luc tumors in mouse ears; test: High resolution noninvasive NIR imaging of intradermal ear tumors; assay type: in vivo, mouse (female balb/c); conditions: post-injection
# Procedure, shortened: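 4T1luc cells (1×10^4) were implanted intradermally in each ear; n=3. From day 3, isoflurane-anaesthetised mice had glycerin-coated ears imaged at 800 nm (0.02 mm/pixel). Nanoparticles (0.10 mL, 4×10^13 particles/mL) or small-molecule probe (0.02 mL, 20 μM, 20% DMSO/water) were given i.v. by tail vein. Imaging was pre-, immediately post-, 4 h and 24 h post-injection, repeated days 8 and 15. Background-subtracted tumour ROI intensity was normalised to injected dose from vessel ROIs.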
# [4] = tested on: subcutaneous 4T1luc tumors; test: Whole-body planar fluorescence reflectance imaging; assay type: in vivo, mouse (male NCR nude); conditions: 24 hours post-injection, i.v., subcutaneous 4T1luc tumor
# Procedure, shortened: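 Tumours were 2×10^5 4T1luc cells s.c. in the right shoulder; n=3. Mice received i.v. 100 μl small-molecule probe (20 μM, 20% DMSO/water) or 150 μL nanoparticles. Planar NIR reflectance images (755±35 nm excitation, 830 nm emission, 60 s) were taken at 1, 4 and 24 h, with white-light/X-ray reference. Organs were then imaged ex vivo. ROI mean intensities were compared by Student's t-test (α = 0.05).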
# [5] = 20% DMSO/water, room temperature
Molecule,"ε × 10^-3 ([1]; DMSO, room temperature) [M^-1 cm^-1]","λabs ([1]; DMSO, room temperature) [nm]","λem ([1]; DMSO, room temperature) [nm]",τ (fluorescence lifetime) ([1]; DMSO) [ns],Φ (quantum yield) ([1]; DMSO),aggregation ([2]; aqueous solutions),"λabs [1, 5] [nm]","λem [1, 5] [nm]",τ (fluorescence lifetime) ([1]; 20% DMSO/water) [ns],Φ (quantum yield) ([1]; 20% DMSO/water),stability in solvent ([2]; 20% DMSO/water),time of peak tumor-to-normal contrast [3] [h],In vivo tumor contrast [4]
CC1(C)C(/C=C/C=C/C=C/C=C2/N(CCC(=O)O)c3ccc4ccccc4c3C2(C)C)=[N+](CCC(=O)[O-])c2ccc3ccccc3c21 [cypate],224,790,817,0.97,0.12,form non-emissive aggregates,–,–,–,–,–,–,–
cypate-cRGDfK,–,–,–,–,–,–,790,804,0.24,0.036,stable,4,1.32 +/- 0.13
